The structures appear in SMILES notation. ≈ marks a conversion by molar mass, not a printed value. Where a SMILES comes first, the peptide text is derived from it. [ ]: non-standard residue; d: D form. Orn = NCCC[C@H](N)C(=O)O

The test system of one series is Acinetobacter baumannii. Description: Antibacterial activity against Acinetobacter baumannii ATCC 19606 after 18 to 20 hrs by microbroth dilution method. The format is functional. In short, it runs like this:
(§1)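 CLSI microbroth dilution, adapted. Mid-log bacteria, 2 × 10^6 CFU/mL in Mueller-Hinton broth, mixed 1:1 with MH broth holding peptide in serial 2-fold dilutions in 20% ethanol (0.75-48 μM). Incubated 18-20 h at 37 °C; growth read as A600. MIC is the lowest concentration giving 100% growth inhibition.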

The test system of the next series is Acinetobacter junii. Description: Antibacterial activity against […] Acinetobacter junii RT-4 after 18 to 20 hrs by microbroth dilution method. The format is functional. In outline: as §1
A further series relates to Enterococcus faecalis. Description: Antibacterial activity against Enterococcus faecalis ATCC 29212 after 18 to 20 hrs by microbroth dilution method. The format is functional. In outline: as §1
The test system of series [1] is Escherichia coli. Description: Antibacterial activity against Escherichia coli ATCC 25922 after 18 to 20 hrs by microbroth dilution method. The series is classed as functional. In short, it runs like this:
as §1

The test system of series [2] is Escherichia coli. Description: Antibacterial activity against Escherichia coli D21 after 18 to 20 hrs by microbroth dilution method. The series is classed as functional. In outline:
as §1

Another series has as its system Pseudomonas syringae. Description: Antibacterial activity against Pseudomonas syringae pv tobaci after 18 to 20 hrs by microbroth dilution method. The series is classed as functional. In short, it runs like this: as §1
Series [3] concerns Pseudomonas aeruginosa. Description: Antibacterial activity against Pseudomonas aeruginosa ATCC 15692 after 18 to 20 hrs by microbroth dilution method. The series is classed as functional. In outline: as §1
In series [4] the test system is Pseudomonas aeruginosa. Description: Antibacterial activity against Pseudomonas aeruginosa ATCC 27853 after 18 to 20 hrs by microbroth dilution method. The series is classed as functional. In short, it runs like this: as §1
Series [5] has as its system Yersinia pseudotuberculosis. Description: Antibacterial activity against Yersinia pseudotuberculosis YPIII after 18 to 20 hrs by microbroth dilution method. The series is classed as functional. In outline: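 Broth microdilution adapted from CLSI. Mid-log bacteria at 2 × 10^6 CFU/mL in Mueller-Hinton broth were mixed 1:1 with MH broth containing peptide in serial 2-fold dilutions (peptide in 20% ethanol), 0.75-48 μM. Plates were incubated 18-20 h at 37 °C and growth was read as A600. MIC is the concentration giving 100% growth inhibition.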

The next series has as its system Priestia megaterium. Description: Antibacterial activity against Bacillus megaterium Bm11 after 18 to 20 hrs by microbroth dilution method. The series is classed as functional. In short, it runs like this: as §1
Series [6] has as its system Staphylococcus aureus. Description: Antibacterial activity against Staphylococcus aureus ATCC 25923 after 18 to 20 hrs by microbroth dilution method. The series is classed as functional. In outline: as §1
Series [7] concerns Staphylococcus aureus. Description: Antibacterial activity against Staphylococcus aureus Cowan I after 18 to 20 hrs by microbroth dilution method. The format is functional. In short, it runs like this: as §1
For the next series, the system named is Staphylococcus capitis. Description: Antibacterial activity against Staphylococcus capitis after 18 to 20 hrs by microbroth dilution method. The format is functional. In short, it runs like this:
as §1

Series [8] deals with Staphylococcus epidermidis. Description: Antibacterial activity against Staphylococcus epidermidis ATCC 12228 after 18 to 20 hrs by microbroth dilution method. The series is classed as functional. In outline: as §1
For another series, the system named is Streptococcus pyogenes. Description: Antibacterial activity against Streptococcus pyogenes ATCC 21547 after 18 to 20 hrs by microbroth dilution method. The series is classed as functional. In outline: as §1
The subject of the next series is Candida albicans. Description: Antifungal activity against Candida albicans ATCC 10231 after 18 to 20 hrs by microbroth dilution method. The format is functional. In outline:
(§2)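 Yeasts tested by adapted CLSI microbroth dilution in Winge medium. Peptide given in serial 2-fold dilutions (0.75-48 μM, made in 20% ethanol). Incubation 18-20 h at 30 °C, read at A600. MIC taken as the concentration giving complete (100%) growth inhibition.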

The test system of series [9] is Schizosaccharomyces pombe. Description: Antifungal activity against Schizosaccharomyces pombe after 18 to 20 hrs by microbroth dilution method. The series is classed as functional. In short, it runs like this:
as §2

For the next series, the system named is Saccharomyces cerevisiae. Description: Antifungal activity against Saccharomyces cerevisiae after 18 to 20 hrs by microbroth dilution method. The series is classed as functional. In outline:
as §2

Series [10] can be described thus: Toxicity in human erythrocytes assessed as hemolysis at 24 uM after 40 mins. The format is cell-based, Erythrocyte. The settings on record: read-out: Activity. In short, it runs like this: (§3)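 Human red blood cells suspended in 0.9% (w/v) NaCl and incubated 40 min at 37 °C with gentle mixing with serial 2-fold peptide dilutions (peptide predissolved in 20% ethanol). Spun 5 min at 900g; supernatant read at 415 nm. Cells lysed in distilled water set the 100% lysis reference.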

The nature of series [11]: Toxicity in human erythrocytes assessed as hemolysis at 12 uM after 40 mins. The format is cell-based, Erythrocyte. Particulars: read-out: Activity. In short, it runs like this:
as §3

Series [12] in a line: Toxicity in human erythrocytes assessed as hemolysis at 6 uM after 40 mins. The format is cell-based, Erythrocyte. Particulars: read-out: Activity. In short, it runs like this:
as §3

The nature of series [13]: Toxicity in human erythrocytes assessed as hemolysis at 3 uM after 40 mins. The series is classed as cell-based, Erythrocyte. Particulars: read-out: Activity. In outline:
as §3

Series [14] is described as follows: Toxicity in human erythrocytes assessed as hemolysis at 1.5 uM after 40 mins. The format is cell-based, Erythrocyte. Particulars: read-out: Activity. In outline:
as §3

Turning to `CC[C@H](C)[C@H](NC(=O)[C@H](CCCNC(=N)N)NC(=O)[C@H]1CCCN1C(=O)[C@H](CC(C)C)NC(=O)[C@H](Cc1ccccc1)NC(=O)[C@H](CCCCN)NC(=O)[C@H](CO)NC(=O)[C@H](Cc1ccccc1)NC(=O)[C@H](Cc1c[nH]c2ccccc12)NC(=O)[C@@H]1CCCN1C(=O)[C@@H](NC(=O)[C@@H](N)Cc1ccccc1)C(C)C)C(=O)N[C@@H](CC(C)C)C(N)=O`, the MIC was 48 µM (≈ 79.2 µg/mL) in the series on Acinetobacter baumannii; 24 µM (≈ 39.6 µg/mL) in the series with Acinetobacter junii; 48 µM (≈ 79.2 µg/mL) against Enterococcus faecalis; 24 µM (≈ 39.6 µg/mL) in the series with Escherichia coli [1]; 48 µM (≈ 79.2 µg/mL) in the series with Escherichia coli [2]; above 48 µM in the series on Pseudomonas syringae. Besides, the minimum inhibitory concentration (MIC) is above 48 µM against Pseudomonas aeruginosa [3]; above 48 µM against Pseudomonas aeruginosa [4]; 24 µM (≈ 39.6 µg/mL) in [5]; 3 µM (≈ 4.95 µg/mL) in the series on Priestia megaterium; 48 µM (≈ 79.2 µg/mL) in the series on Staphylococcus aureus [6]; 24 µM (≈ 39.6 µg/mL) against Staphylococcus aureus [7]. Besides, the minimal inhibitory concentration (MIC) against Staphylococcus capitis is 24 µM (≈ 39.6 µg/mL); in series [8], 12 µM (≈ 19.8 µg/mL); in the series on Streptococcus pyogenes, 24 µM (≈ 39.6 µg/mL); in the series on Candida albicans, 24 µM (≈ 39.6 µg/mL); in [9], 12 µM (≈ 19.8 µg/mL); against Saccharomyces cerevisiae it was 12 µM (≈ 19.8 µg/mL). For the same compound, the hemolysis at 40 min, 24 µM in series [10] was determined as 2.5%. The hemolysis at 40 min, 12 µM in series [11] worked out at 2%. In addition, in series [12], the hemolysis at 40 min, 6 µM turned out to be 0.6%. Moreover, in series [13], the hemolysis at 40 min, 3 µM turned out to be 1.5%. Also, in series [14], the hemolysis at 40 min, 1.5 µM turned out to be 0.4%.

Consider `CC[C@H](C)[C@H](NC(=O)[C@H](CCCNC(=N)N)NC(=O)CNC(=O)[C@H](CC(C)C)NC(=O)[C@H](Cc1ccccc1)NC(=O)[C@H](CCCCN)NC(=O)[C@H](CO)NC(=O)[C@H](Cc1ccccc1)NC(=O)[C@H](Cc1c[nH]c2ccccc12)NC(=O)[C@@H]1CCCN1C(=O)[C@@H](NC(=O)[C@@H](N)Cc1ccccc1)C(C)C)C(=O)N[C@@H](CC(C)C)C(N)=O` (H-FVPWFSKFLGRIL-NH2), for which the minimal inhibitory concentration (MIC) is 6 µM (≈ 9.65 µg/mL) with Acinetobacter baumannii; 6 µM (≈ 9.65 µg/mL) with Acinetobacter junii; 6 µM (≈ 9.65 µg/mL) against Enterococcus faecalis; 24 µM (≈ 38.6 µg/mL) against Escherichia coli [1]; 12 µM (≈ 19.3 µg/mL) in the series with Escherichia coli [2]; 6 µM (≈ 9.65 µg/mL) with Pseudomonas syringae. The MIC with Pseudomonas aeruginosa [3] was 24 µM (≈ 38.6 µg/mL); in the series with Pseudomonas aeruginosa [4], above 48 µM; in series [5], 3 µM (≈ 4.83 µg/mL); in the series on Priestia megaterium it was 1.5 µM (≈ 2.41 µg/mL); against Staphylococcus aureus [6], 3 µM (≈ 4.83 µg/mL); against Staphylococcus aureus [7] it was 1.5 µM (≈ 2.41 µg/mL). In addition, the MIC came out at 1.5 µM (≈ 2.41 µg/mL) against Staphylococcus capitis; 1.5 µM (≈ 2.41 µg/mL) in series [8]; 6 µM (≈ 9.65 µg/mL) against Streptococcus pyogenes; 6 µM (≈ 9.65 µg/mL) against Candida albicans; 3 µM (≈ 4.83 µg/mL) in series [9]; 6 µM (≈ 9.65 µg/mL) against Saccharomyces cerevisiae. In series [10], the hemolysis at 40 min, 24 µM worked out at 92%. Moreover, the hemolysis at 40 min, 12 µM in series [11] was found to be 42%. The hemolysis at 40 min, 6 µM in series [12] was found to be 10%. Further, the hemolysis at 40 min, 3 µM in [13] is 6%. Besides, the hemolysis at 40 min, 1.5 µM in series [14] is 4.5%.

Regarding `CC[C@H](C)[C@H](NC(=O)[C@H](CCCN)NC(=O)CNC(=O)[C@H](CC(C)C)NC(=O)[C@H](Cc1ccccc1)NC(=O)[C@H](CCCCN)NC(=O)[C@H](CO)NC(=O)[C@H](Cc1ccccc1)NC(=O)[C@H](Cc1c[nH]c2ccccc12)NC(=O)[C@@H]1CCCN1C(=O)[C@@H](NC(=O)[C@@H](N)Cc1ccccc1)C(C)C)C(=O)N[C@@H](CC(C)C)C(N)=O` (H-FVPWFSKFLG[Orn]IL-NH2), the MIC is 12 µM (≈ 18.8 µg/mL) against Acinetobacter baumannii; 6 µM (≈ 9.4 µg/mL) against Acinetobacter junii; 12 µM (≈ 18.8 µg/mL) in the series on Enterococcus faecalis; 12 µM (≈ 18.8 µg/mL) in the series with Escherichia coli [1]; 24 µM (≈ 37.6 µg/mL) in the series with Escherichia coli [2]; 12 µM (≈ 18.8 µg/mL) in the series on Pseudomonas syringae. For the same compound, the MIC amounted to 48 µM (≈ 75.2 µg/mL) in the series with Pseudomonas aeruginosa [3]; 48 µM (≈ 75.2 µg/mL) in the series on Pseudomonas aeruginosa [4]; 6 µM (≈ 9.4 µg/mL) in series [5]; 6 µM (≈ 9.4 µg/mL) in the series with Priestia megaterium; 12 µM (≈ 18.8 µg/mL) in the series on Staphylococcus aureus [6]; 3 µM (≈ 4.7 µg/mL) against Staphylococcus aureus [7]. For the same compound, the minimal inhibitory concentration (MIC) worked out at 6 µM (≈ 9.4 µg/mL) against Staphylococcus capitis; 6 µM (≈ 9.4 µg/mL) in [8]; 6 µM (≈ 9.4 µg/mL) in the series with Streptococcus pyogenes; 6 µM (≈ 9.4 µg/mL) in the series on Candida albicans; 12 µM (≈ 18.8 µg/mL) in series [9]; 6 µM (≈ 9.4 µg/mL) against Saccharomyces cerevisiae. The hemolysis at 40 min, 24 µM in series [10] was 72%. Besides, the hemolysis at 40 min, 12 µM in [11] was found to be 12%. The hemolysis at 40 min, 6 µM in [12] came out at 2%. Moreover, in series [13], the hemolysis at 40 min, 3 µM worked out at 1%. Besides, the hemolysis at 40 min, 1.5 µM in series [14] is 0.7%.

These data come from ChEMBL document CHEMBL1687913, “Structure-activity relationship, conformational and biological studies of temporin L analogues” (J Med Chem, 2011).
